Measurements as given in ChEMBL document CHEMBL4138082 (Eur J Med Chem, 2017).
Activity calls are given as the source filed them. The rule behind the calls is not given here.

What was measured:
HepG2 [1] = assay: Downregulation of Bcl-2 level in human HepG2 cells up to 0.25 uM after 48 hrs by Western blot method; type: functional, cell-based
In short: (§1)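 HepG-2 cells were exposed 48 h to 0, 0.0625, 0.125 or 0.25 µM and lysed on ice for 20 min. Equal protein loads were run on 12% SDS-PAGE and transferred to PVDF. Membranes were probed overnight at 4 °C with primary antibodies, then with HRP-conjugated secondaries, and detected by ECL chemiluminescence.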

HepG2 [2] = assay: Induction of apoptosis in human HepG2 cells assessed as late apoptotic cells at 0.125 uM after 48 hrs by […] (reference value: 3.36%); type: functional
HepG2 [3] = assay: Cell cycle arrest in human HepG2 cells assessed as G2 phase accumulation at 0.125 uM after 48 hrs by propidium iodide staining based flow cytometry (reference value: 23.38%); type: functional
In short: (§2)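 HepG-2 cells were plated and grown 24 h at 37 °C, then treated 48 h at 0, 0.0625, 0.125 or 0.25 µM, with 0.1% DMSO as control. Cells were fixed overnight in 70% ethanol at 4 °C, treated with RNase A and stained with propidium iodide. DNA content was measured by flow cytometry to give cell-cycle phase distribution.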

HT-29 = assay: Antiproliferative activity against human HT-29 cells after 72 hrs by MTT assay; type: functional, cell-based; conditions: HT-29, 72 h
In short: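 MTT assay. Cells were seeded and grown 24 h at 37 °C in 5% CO2, then exposed to compound or left untreated for 72 h. MTT (5 mg/mL stock) was added for 4 h and the formazan dissolved in DMSO. OD was read at 570 nm. IC50 is the concentration giving 50% growth inhibition, reported as mean ± SD of three independent experiments. Vehicle reference was 0.1% DMSO.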

HepG2 [4] = assay: Downregulation of pro-caspase 3 level in human HepG2 cells up to 0.25 uM after 48 hrs by Western blot method; type: functional, cell-based; in short: as §1
HepG2 [5] = assay: Induction of apoptosis in human HepG2 cells assessed as cell population with mitochondrial membrane potential loss at 0.125 uM measured after 48 hrs by JC-1 staining based flow cytometry (reference value: 1.49%); type: functional
In short: (§3)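 HepG-2 cells were exposed 48 h to 0.0625, 0.125 or 0.25 µM or to vehicle, then washed in PBS and stained with JC-1 in the dark. Red aggregate versus green monomer fluorescence was measured by flow cytometry to give the percentages of cells with healthy versus collapsed mitochondrial membrane potential.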

HepG2 [6] = assay: Downregulation of survivin expression in human HepG2 cells after 24 hrs by protein array assay; type: functional, cell-based
In short: (§4)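 Lysates from HepG-2 cells treated 24 h were incubated overnight at 4 °C on a membrane array of 35 apoptosis-related proteins. A biotinylated detection antibody cocktail was then applied for 1 h at room temperature. Relative expression was read from chemiluminescent spots by densitometry.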

HepG2 [7] = assay: Induction of apoptosis in human HepG2 cells assessed as viable cells at 0.25 uM after 48 hrs by Annexin V-APC/7-AAD staining based flow cytometry (reference value: 91.07%); type: functional; conditions: HepG2, 48 h, read-out: Activity
HepG2 [8] = assay: Upregulation of total Cyt c level in human HepG2 cells up to 0.25 uM after 48 hrs by Western blot method; type: functional, cell-based
HepG2 [9] = assay: Induction of apoptosis in human HepG2 cells assessed as viable cells at 0.0625 uM after 48 hrs by Annexin V-APC/7-AAD staining based flow cytometry (reference value: 91.07%); type: functional; conditions: HepG2, 48 h, read-out: Activity
HepG2 [10] = assay: Induction of apoptosis in human HepG2 cells assessed as necrotic cells at 0.25 uM after 48 hrs by Annexin V-APC/7-AAD staining based flow cytometry (reference value: 2.40%); type: functional
HepG2 [11] = assay: Cell cycle arrest in human HepG2 cells assessed as S phase accumulation at 0.125 uM after 48 hrs by propidium iodide staining based flow cytometry (reference value: 43.88%); type: functional; in short: as §2
HepG2 [12] = assay: Induction of mitochondrial membrane potential loss in human HepG2 cells measured after 48 hrs by JC-1 staining based flow cytometry; type: functional, cell-based
In short: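 After 48 h exposure to 0.0625, 0.125 or 0.25 mM (so in the source) or vehicle, HepG-2 cells washed in PBS and stained with JC-1 in the dark. Flow cytometry scored cells with healthy (red aggregate) versus collapsed (green monomer) mitochondrial membrane potential.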

HepG2 [13] = assay: Induction of apoptosis in human HepG2 cells assessed as late apoptotic cells at 0.25 uM after 48 hrs by […] based flow cytometry (reference value: 3.36%); type: functional
HepG2 [14] = assay: Cell cycle arrest in human HepG2 cells assessed as S phase accumulation at 0.25 uM after 48 hrs in presence of hemoglobin by propidium iodide staining based flow cytometry (reference value: 36.40%); type: functional
HepG2 [15] = assay: Downregulation of HO-2 expression in human HepG2 cells after 24 hrs by protein array assay; type: functional, cell-based; in short: as §4
HepG2 [16] = assay: Induction of apoptosis in human HepG2 cells assessed as early apoptotic cells at 0.25 uM after 48 hrs by […] based flow cytometry (reference value: 3.18%); type: functional
HepG2 [17] = assay: Induction of apoptosis in human HepG2 cells assessed as early apoptotic cells at 0.0625 uM after 48 hrs by […] based flow cytometry (reference value: 3.18%); type: functional
HepG2 [18] = assay: Cell cycle arrest in human HepG2 cells assessed as G2 phase accumulation at 0.25 uM after 48 hrs in presence of hemoglobin by propidium iodide staining based flow cytometry (reference value: 10.67%); type: functional
[19] = Drug metabolism in human L02 cells assessed as NO release by measuring nitrite formation at 100 uM after 1 hr by Griess assay; type: ADME, cell-based; conditions: l02, 1 h
In short: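 HepG-2 or L-02 cells were exposed to 100 µM of each compound for 60 min and then harvested. Lysates were mixed with Griess reagent for 10 min at 37 °C and absorbance was read at 550 nm. NO release is expressed as nitrite, reported as mean ± SD of three independent experiments.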

HepG2 [20] = assay: Cell cycle arrest in human HepG2 cells assessed as S phase accumulation at 0.0625 uM after 48 hrs in presence of hemoglobin by propidium iodide staining based flow cytometry (reference value: 36.40%); type: functional
HepG2 [21] = assay: Cell cycle arrest in human HepG2 cells assessed as G2 phase accumulation at 0.0625 uM after 48 hrs by propidium iodide staining based flow cytometry (reference value: 23.38%); type: functional; in short: as §2
HepG2 [22] = assay: Induction of apoptosis in human HepG2 cells assessed as cell population with intact mitochondrial membrane potential at 0.25 uM measured after 48 hrs by JC-1 staining based flow cytometry (reference value: 98.51%); type: functional; in short: as §3
HepG2 [23] = assay: Cell cycle arrest in human HepG2 cells assessed as G2 phase accumulation at 0.125 uM after 48 hrs in presence of hemoglobin by propidium iodide staining based flow cytometry (reference value: 10.67%); type: functional
HepG2 [24] = assay: Cell cycle arrest in human HepG2 cells assessed as G1 phase accumulation at 0.25 uM after 48 hrs by propidium iodide staining based flow cytometry (reference value: 32.74%); type: functional; in short: as §2
HepG2 [25] = assay: Downregulation of Bcl-xl level in human HepG2 cells up to 0.25 uM after 48 hrs by Western blot method; type: functional, cell-based; in short: as §1
HepG2 [26] = assay: Induction of apoptosis in human HepG2 cells assessed as necrotic cells at 0.125 uM after 48 hrs by Annexin V-APC/7-AAD staining based flow cytometry (reference value: 2.40%); type: functional

C[C@H]1CCC/C=C/[C@@H]2C[C@H](OC(=O)CCCC(=O)OCCOc3no[n+]([O-])c3S(=O)(=O)c3ccccc3)C[C@H]2[C@H](OC(=O)CCCC(=O)OCCOc2no[n+]([O-])c2S(=O)(=O)c2ccccc2)/C=C/C(=O)O1
Activity (HepG2 [1]): Active | Activity (HepG2 [2]): 21.42% | Activity (HepG2 [3]): 17% | IC50 (HT-29): 160 nM | Activity (HepG2 [4]): Active | Activity (HepG2 [5]): 35.45% | Activity (HepG2 [6]): Active | viability at 0.25 µM (HepG2 [7]): 39.3% | Activity (HepG2 [8]): Active | viability at 0.0625 µM (HepG2 [9]): 82.1% | Activity (HepG2 [10]): 5.47% | Activity (HepG2 [11]): 51.22% | Activity (HepG2 [12]): Dose-dependent effect | Activity (HepG2 [13]): 40.21% | Activity (HepG2 [14]): 22.37% | Activity (HepG2 [15]): Active | Activity (HepG2 [16]): 15.03% | Activity (HepG2 [17]): 3.1% | Activity (HepG2 [18]): 5.3% | Drug metabolism [19]: 22.4 µM | Activity (HepG2 [20]): 24.74% | Activity (HepG2 [21]): 18.96% | Activity (HepG2 [22]): 39.86% | Activity (HepG2 [23]): 6.22% | Activity (HepG2 [24]): 25.17% | Activity (HepG2 [25]): Active | Activity (HepG2 [26]): 2.4%
